Data set [1] can be described thus: Cmax in Balb/c mouse at 10 mg/kg, po by HPLC-MS/MS analysis. Also noted: dose 10 mg/kg, route oral. To be noted: in vivo. It counts as ADME, organism-based. A digest of the protocol:
(§1)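 Balb/c mice dosed at 5 mg/kg iv or 10 mg/kg po. Plasma concentrations over time used to derive t1/2, AUC0–∞, Vd and total clearance (iv), and tmax, Cmax, AUC0–∞ and oral bioavailability (po).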

Data set [2] in a line: AUC (0 to infinity) in Balb/c mouse at 5 mg/kg, ip by HPLC-MS/MS analysis. Also noted: dose 5 mg/kg, time infinity, route intraperitoneal. In kind it is ADME, organism-based. To be noted: in vivo.
The nature of data set [3]: Half life in Balb/c mouse at 5 mg/kg, ip by HPLC-MS/MS analysis. To be noted: in vivo. It counts as ADME, organism-based.
The nature of data set [4]: Tmax in Balb/c mouse at 10 mg/kg, po by HPLC-MS/MS analysis. To be noted: in vivo. In kind it is ADME, organism-based. The essentials: as §1
Data set [5] concerns the target Free fatty acid receptor 1 (Homo sapiens) (UniProt O14842). Kind of data set: Antagonist activity at human FFA1 receptor expressed in HEK293 cells assessed as inhibition of linoleic acid-induced calcium flux at 10 uM by fluorimetry. It counts as functional, cell-based. For orientation: A change in cytosolic calcium serves as a functional read-out for many receptors and channels.

Data set [6] deals with T1, Oxysterols receptor LXR-beta (Homo sapiens) (UniProt P55055).
T1 sequence (whole entry): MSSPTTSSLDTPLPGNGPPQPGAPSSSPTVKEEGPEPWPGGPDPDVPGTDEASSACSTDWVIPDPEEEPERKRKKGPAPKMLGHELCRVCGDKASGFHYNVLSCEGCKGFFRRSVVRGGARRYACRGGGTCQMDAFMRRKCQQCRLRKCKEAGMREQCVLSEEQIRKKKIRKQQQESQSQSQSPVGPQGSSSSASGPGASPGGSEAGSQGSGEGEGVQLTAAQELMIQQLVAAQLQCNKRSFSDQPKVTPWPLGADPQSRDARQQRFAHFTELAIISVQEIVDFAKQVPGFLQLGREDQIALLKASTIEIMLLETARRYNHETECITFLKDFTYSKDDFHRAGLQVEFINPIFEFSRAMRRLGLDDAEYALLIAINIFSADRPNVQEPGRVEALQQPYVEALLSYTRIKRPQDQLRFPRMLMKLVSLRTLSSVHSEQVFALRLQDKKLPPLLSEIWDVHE
Kind of data set: Antagonist activity at human LXRbeta expressed in Escherichia coli assessed as inhibition of T0901317-induced calcium flux at 10 uM by fluorimetry.

In data set [7] the target is T2, Peroxisome proliferator-activated receptor delta (Homo sapiens) (UniProt Q03181).
T2 sequence (whole entry): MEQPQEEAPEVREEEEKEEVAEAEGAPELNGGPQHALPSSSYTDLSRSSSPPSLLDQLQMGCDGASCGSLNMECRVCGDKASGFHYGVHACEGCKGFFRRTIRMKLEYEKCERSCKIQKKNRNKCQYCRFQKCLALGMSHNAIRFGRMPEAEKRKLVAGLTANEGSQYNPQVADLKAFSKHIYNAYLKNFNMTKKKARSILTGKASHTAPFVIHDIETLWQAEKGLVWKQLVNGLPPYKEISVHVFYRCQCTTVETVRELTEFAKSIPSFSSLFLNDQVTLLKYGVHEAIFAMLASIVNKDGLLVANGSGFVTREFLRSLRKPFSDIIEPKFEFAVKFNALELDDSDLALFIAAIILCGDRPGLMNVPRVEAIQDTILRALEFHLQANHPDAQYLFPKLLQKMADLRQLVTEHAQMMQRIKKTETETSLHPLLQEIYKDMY
Nature of the data set: Agonist activity at human PPARdelta expressed in Escherichia coli assessed as induction of calcium flux at 10 uM by fluorimetry.

Data set [8] in a line: Chemical stability of the compound in FaSSGF after 2 hrs. It counts as ADME, physicochemical. To be noted: read-out: Stability. A digest of the protocol:
(§2)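 Simulated-fluid stability: 50 µM compound in FaSSIF or FaSSGF (from 10 mM DMSO stock), shaken at 37 °C for 0 and 120 min. Quenched with acetonitrile containing 0.5% HCOOH, centrifuged, supernatant by HPLC. Stability from peak area relative to the 0 min sample; duplicates, mean reported.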

Data set [9] is described as follows: Volume of distribution in Balb/c mouse at 5 mg/kg, iv by HPLC-MS/MS analysis. It counts as ADME, organism-based. To be noted: in vivo. The essentials:
as §1

Data set [10] is described as follows: Octanol/PBS buffer partition co-efficient, log D of the compound at pH 7.4 after 24 hrs by HPLC analysis. In kind it is physicochemical.
A short description of data set [11]: Chemical stability of the compound in FaSSIF after 2 hrs. In kind it is physicochemical. To be noted: read-out: Stability. The essentials:
as §2

Data set [12] concerns the target T3, Free fatty acid receptor 4 (Homo sapiens) (UniProt Q5NUL3).
T3 sequence (whole entry): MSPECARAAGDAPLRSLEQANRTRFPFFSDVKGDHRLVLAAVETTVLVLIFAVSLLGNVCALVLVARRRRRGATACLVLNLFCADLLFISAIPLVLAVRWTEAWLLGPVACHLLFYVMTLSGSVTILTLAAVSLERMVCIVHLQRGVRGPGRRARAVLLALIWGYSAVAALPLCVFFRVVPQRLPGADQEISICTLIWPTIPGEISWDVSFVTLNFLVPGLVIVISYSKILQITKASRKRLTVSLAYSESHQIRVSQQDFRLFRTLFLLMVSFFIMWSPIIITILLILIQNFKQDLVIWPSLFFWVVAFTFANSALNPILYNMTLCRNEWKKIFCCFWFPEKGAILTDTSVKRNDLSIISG
Kind of data set: Antagonist activity at human FFA4 receptor expressed in HEK293 cells assessed as inhibition of GW9508-induced of calcium flux at 10 uM by fluorimetry. In kind it is functional, cell-based.

The nature of data set [13]: Chemical stability of the compound in PBS buffer at 37 degC after 3 weeks. It counts as physicochemical. To be noted: read-out: Stability. A digest of the protocol:
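Chemical stability: 50 µM compound (diluted from 10 mM DMSO stock) in 10 mM phosphate buffer, pH 7.4, shaken at 37 °C; sampled at intervals over 3 weeks. Remaining compound by HPLC peak area relative to the 0 time point; duplicate runs, each injected twice.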

Data set [14] deals with T4, Peroxisome proliferator-activated receptor gamma (Homo sapiens) (UniProt P37231).
T4 sequence (whole entry): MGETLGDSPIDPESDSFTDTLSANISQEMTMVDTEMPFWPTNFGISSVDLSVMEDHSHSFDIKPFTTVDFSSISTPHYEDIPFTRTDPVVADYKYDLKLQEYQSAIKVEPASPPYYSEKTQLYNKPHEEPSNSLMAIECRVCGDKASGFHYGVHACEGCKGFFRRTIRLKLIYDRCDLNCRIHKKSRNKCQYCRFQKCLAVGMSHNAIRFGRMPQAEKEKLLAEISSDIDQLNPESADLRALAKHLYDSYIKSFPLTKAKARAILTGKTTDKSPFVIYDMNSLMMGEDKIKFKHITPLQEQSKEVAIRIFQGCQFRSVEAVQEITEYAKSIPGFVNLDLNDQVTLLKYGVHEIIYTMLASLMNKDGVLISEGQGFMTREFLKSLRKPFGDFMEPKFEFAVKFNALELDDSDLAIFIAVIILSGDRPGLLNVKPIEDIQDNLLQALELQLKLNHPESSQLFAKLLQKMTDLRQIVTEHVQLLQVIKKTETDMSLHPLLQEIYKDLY
Nature of the data set: Antagonist activity at human PPARgamma expressed in Escherichia coli assessed as inhibition of rosiglitazone-induced calcium flux at 10 uM by fluorimetry.

Activity calls are given as the source filed them. No cut-off for these calls is given here.

For orientation: Cmax means the highest concentration seen after dosing. The AUC(0-inf) is the area under the concentration-time curve extrapolated to infinity. In general, half-life refers to how long it takes for the measured level to halve. As a reminder, the Tmax is the time at which the peak concentration occurs. Broadly, the Vd is the apparent volume that relates the amount in the body to the concentration in plasma or blood. A higher Vd goes with extensive tissue distribution. What is called logD is the decadic logarithm of the distribution of all forms, ionised or not, between an organic phase and buffer at a given pH.

Sequence of Free fatty acid receptor 1 (Homo sapiens) (O14842 whole entry): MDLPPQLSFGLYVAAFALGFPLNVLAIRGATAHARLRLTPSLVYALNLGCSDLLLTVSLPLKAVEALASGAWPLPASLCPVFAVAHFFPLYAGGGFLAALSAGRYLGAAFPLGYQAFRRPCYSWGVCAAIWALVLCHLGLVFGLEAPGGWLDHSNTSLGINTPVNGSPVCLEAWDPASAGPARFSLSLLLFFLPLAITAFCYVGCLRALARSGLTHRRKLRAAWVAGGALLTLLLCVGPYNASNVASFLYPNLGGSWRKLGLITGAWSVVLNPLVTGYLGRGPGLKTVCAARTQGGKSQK

Consider `Cc1noc(C)c1-c1ccc(C(=O)N2[C@@H](c3ccccc3Cl)SC[C@H]2C(=O)O)cc1`, for which the Cmax in data set [1] is 2880 ng/mL. Besides, the AUC(0-inf) in data set [2] was 1010 ng·h/mL. This molecule also returned a half-life in data set [3] of 82 min. In addition, in data set [4], the Tmax was 15 min. Moreover, the inhibition result in data set [5], in [6], in data set [12] and in [14] was “inactive” in each case. For the same molecule, the result in [7] was inactive. Besides, the remaining at 2 h turned out to be 100% in [8] and 95% in data set [11]. Further, the distribution volume (Vd) in [9] amounted to 4.05 L/kg. The molecule also gave a pH-dependent lipophilicity (logD) at 24 h in data set [10] of 0.94. The remaining at […] in data set [13] came out at 97.6%.
